An excerpt weighted towards active compounds, which were near 2.1% of everything screened.
EP2 antag: blocks the human prostaglandin E2 receptor EP2; C6 glioma cells expressing human EP2, cAMP TR-FRET; cells stimulated with saturating PGE2; inhibition, % at 25 µM; 260,000 compounds, 0.52% hits; AID 1422;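 active = percent inhibition above 40 after rounding to a whole number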;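 note: rat C6 glioma host cells with rolipram phosphodiesterase inhibitor present; the protocol text gives 20 µM as final concentration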
Thrombin inh: blocks human thrombin protease activity; alpha-thrombin, Boc-VPR-AMC fluorogenic substrate cleavage; 220,000 compounds, 0.26% hits; P00734; inhibition, % at 5 µM;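 active = inhibition at or above 40%; inactive = inhibition below 40%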;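 note: 0% = enzyme with no compound and 100% = wells without enzyme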
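Material: Human alpha-thrombin protein | Buffer or medium: pH 7.5 Tris-saline with Tween 20 | Reagent: Boc-VPR-AMC substrate, 15 µM final | Schedule: Reaction at ambient temperature | Detection: AMC fluorescence at 355 nm excitation and 460 nm emission | Evaluation: Percent inhibition scaled between no-compound controls and no-enzyme blanks | Controls: no-compound enzyme wells and no-enzyme blanks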
FXIa inh: factor XIa (human) inhibition; P03951; purified FXIa, Boc-Glu-Ala-Arg-AMC fluorogenic substrate; inhibition, % at 5 µM; AID 798; 220,000 compounds, 0.14% hits;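 active = inhibition of at least 40%; inactive = inhibition below 40%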;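 note: fluorescence of freed AMC excited at 355 nm; 0% = enzyme without compound and 100% = no enzyme blank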
Target sequence (P03951 19-387 limits assumed): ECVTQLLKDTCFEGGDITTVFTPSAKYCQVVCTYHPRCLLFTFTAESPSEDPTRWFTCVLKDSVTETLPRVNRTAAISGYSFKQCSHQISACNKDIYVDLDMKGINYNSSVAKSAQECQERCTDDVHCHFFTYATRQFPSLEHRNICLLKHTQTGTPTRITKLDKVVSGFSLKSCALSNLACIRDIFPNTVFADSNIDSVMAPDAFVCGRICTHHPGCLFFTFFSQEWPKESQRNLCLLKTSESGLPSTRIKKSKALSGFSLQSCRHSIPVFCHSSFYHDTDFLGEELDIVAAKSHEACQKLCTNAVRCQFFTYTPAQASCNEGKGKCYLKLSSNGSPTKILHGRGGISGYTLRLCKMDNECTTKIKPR
Target sequence (P03951 388-625 limits assumed): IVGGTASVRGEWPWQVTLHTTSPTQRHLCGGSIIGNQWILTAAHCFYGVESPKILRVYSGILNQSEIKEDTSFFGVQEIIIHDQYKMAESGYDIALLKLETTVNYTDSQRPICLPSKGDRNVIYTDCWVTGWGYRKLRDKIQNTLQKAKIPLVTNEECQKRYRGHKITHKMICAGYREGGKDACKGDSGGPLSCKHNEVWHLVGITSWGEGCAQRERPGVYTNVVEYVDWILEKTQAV
KLK5 inh: kallikrein 5 (human) inhibition | 210,000 compounds, 0.59% hits | recombinant hK5, fluorogenic AMC substrate cleavage | Q9Y337 | inhibition, % at 5 µM;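 active = inhibition of 40% or more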;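 note: 0% = enzyme controls without compound and 100% = no-enzyme blanks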
EP2 modulator: modulates human prostaglandin E2 receptor EP2 signaling. EP2-expressing cells, cAMP HTRF FRET, PGE2 co-stimulation. induction, % at 25 µM. 260,000 compounds, 0.83% hits. AID 940;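 active = compounds whose cAMP rise, as percent of the full-agonist control response, exceeds 60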;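 note: rat C6 glioma line stably carrying human EP2 under a CMV promoter; the protocol text gives 20 µM as final concentration; 100% = response of wells given 1 µM PGE2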
FXIIa inh: factor XIIa (human) inhibition; P00748; purified FXIIa, Boc-QGR-AMC fluorogenic substrate, 2 h; inhibition, % at 5 µM; 220,000 compounds, 0.3% hits; AID 800; in the data active = inhibition above about 40%;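 note: 0% = enzyme with no compound and 100% = blank without enzyme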
* = called active by the depositor; . = not tested or not shown; ! = not active in a repeat.

SMILES	EP2 antag	Thrombin inh	FXIa inh	KLK5 inh	EP2 modulator	FXIIa inh
CS(=O)(=O)N(CC(=O)NCc1ccco1)c1cccc(Cl)c1	6.3	.	.	.	-5.8	.
Cc1ccc(S(=O)(=O)NCC2COc3ccccc3O2)cc1 (stereo not given)	12.2	4.1	7.2	1.0	-10.7	18.2
CC1CCN(CC(=O)Nc2ccccc2C#N)CC1	13.5	42.5*	14.1	22.6	8.9	23.6
CC(=O)Nc1ccc2c(c1)C(=O)c1ccccc1C2=O	3.3	-5.8	-8.5	0.9	-5.6	-4.2
CCC(=O)Nc1ccc(NC(=O)c2ccccc2F)nc1	20.5	.	.	.	-15.7	.
COc1ccc(OC)c(Cc2nnc(CCC(=O)N3CCC(N4CCCCC4)CC3)o2)c1	5.3	23.2	29.5	44.4*	-3.4	31.5
Nc1nc2ccccc2n1C(=O)c1ccccc1	9.1	-7.0	-1.0	-1.6	-20.8	2.0
O=C(N/N=C/c1ccccn1)c1cc(-c2ccc3ccccc3c2)n[nH]1	51.0*	-8.9	-6.3	-15.1	-8.7	-3.1
CCOc1ccccc1NC(=O)C1CCN(C(=O)Nc2ccc(C)cc2)CC1	8.0	.	.	.	19.6	.
C=CCn1c(O)c(N=NC(=S)Nc2ccccc2F)c2ccccc21	2.7	-8.1	3.0	-17.3	16.0	11.5
CSC1=N/C(=C\c2ccc(C)o2)C(=O)S1	13.5	104.3*	2.0	101.5*	0.2	20.6
Cc1cc(SCCC(=O)O)nc2ccccc12	12.1	.	.	.	.	.
O=C1CCC(c2ccccc2)=NN1c1nc2ccccc2s1	55.7*	.	.	.	-16.1	.
CCN1/C(=C/c2ccc3cc(OC)ccc3[n+]2CC)Sc2cc(NC(C)=O)ccc21	17.3	.	.	.	-8.8	.
CCn1c(SCC(=O)Nc2ccc(C)cc2)nnc1-c1ccoc1C	4.0	.	.	.	-7.2	.
CC(C(=O)NCc1ccccn1)N1C(=O)c2ccccc2C1=O (stereo not given)	-4.0	103.8*	18.3	33.7	-15.7	12.5
CC(C)c1nc2ccccc2c2nnc(SCC(=O)Nc3nc4c(s3)CCCC4)n12	15.6	.	.	.	64.0*	.
CC1=CC2=C(OC1N(C)C)c1cccc3cccc(c13)C2=O (stereo not given)	11.7	27.3	8.6	50.2*	16.1	24.1
Clc1ccc2c(N3CCC(CCC4CCN(c5ncnc6cc(Cl)ccc56)CC4)CC3)ncnc2c1	52.1*	.	.	.	15.4	.
CCN(c1ccccc1)S(=O)(=O)c1ccc(F)cc1C	10.5	7.9	19.0	3.0	62.5*	21.8
O=C(Cc1cccs1)N(Cc1cccs1)C1(C(=O)NC2CCCC2)CCCCC1	8.7	-2.8	2.2	-15.8	34.4	1.8
Cc1ccc2nc(N/N=C/c3cccc(C)n3)cc(C)c2c1	40.2*	.	.	.	-44.9	.
COc1cc(OC)cc(-c2nnc(SCC(=O)N3c4ccccc4Sc4ccccc43)o2)c1	12.9	.	.	.	61.0*	.
Nc1nonc1C(=O)NCCN=Cc1cc(Cc2ccccc2)cc(Br)c1O	.	1.3	5.4	-9.2	61.0*	13.5
CC(C)N(C(=O)Cn1nc2c3ccccc3nc(C3CC3)n2c1=O)C(C)C	1.4	.	.	.	-39.1	.
SMILES	EP2 antag	Thrombin inh	FXIa inh	KLK5 inh	EP2 modulator	FXIIa inh
CN(C1CCCCC1)S(=O)(=O)c1ccc(-n2cnnn2)cc1	8.0	1.0	-4.1	2.6	13.8	11.1
CC(=O)c1c(C)[nH]c(C(=O)CSc2nnc(C)s2)c1C	7.2	39.9	27.9	52.5*	-31.8	24.9
Fc1ccc(Cn2nnnc2CN2CCn3cc(C(F)(F)F)nc3C2)cc1	.	.	.	.	9.6	.
C/C(=N\NS(=O)(=O)c1ccc(C)c([N+](=O)[O-])c1)c1cc2ccccc2o1	7.6	6.0	11.5	106.6*	27.6	15.1
CC1=NN(C(=O)c2ccncc2)C(=O)[C@@H]1N=Nc1ccc2ccccc2c1	58.2*	.	.	.	-21.1	.
CC1(C)CC(Nc2ccc(Nc3ccccc3)cc2)CC(C)(C)N1	59.6*!	-5.4	-5.0	0.4	-56.7	1.8
C/C(=N\OC(=O)C1CC1)C1CC1c1ccc(F)cc1 (stereo not given)	6.1	30.8	33.2	52.3*	9.4	33.2
O=C(CCN1Cc2ccccc2C1=O)NCc1nc(-c2ccccc2)no1	3.9	.	.	.	-35.5	.
CCC1=C(C[C@H]2NCCc3ccccc32)C[C@H]2c3cc(OC)c(OC)cc3CCN2C1	53.1*	.	.	.	22.0	.
O=C(NCc1nc(-c2ccncc2)n[nH]1)C(c1ccccc1)C1CCCCC1 (stereo not given)	11.2	.	.	.	13.5	.
CCn1c(=O)n(CC(=O)NCCc2ccccc2)c2cccnc21	.	.	.	.	20.7	.
Cc1ccc2[nH]c3c(c2c1)CCC3=O	41.7*	-4.5	2.6	-9.6	-15.5	8.0
CCCn1c(Cc2ccccc2)n[nH]c1=S	19.0	3.1	4.3	-8.6	37.8	17.2
CN(C(=O)COc1ccccc1C(=O)NCCOc1ccccc1)c1ccccc1	89.5*	0.6	12.4	-7.0	-67.4	13.1
CCOC(=O)c1sc(NS(=O)(=O)c2cc(C)ccc2C)nc1C	8.9	30.4	14.0	40.5*	34.0	21.7
CCOC(=O)C(=CNc1ccc(C(F)(F)F)cc1Cl)C(=O)OCC	5.9	-3.3	-8.3	4.9	68.6*	-2.9
COc1ccc(O)c(NS(=O)(=O)c2ccc3c(c2)NC(=O)CO3)c1	7.5	.	.	.	-95.7	.
Cc1cc(=O)[nH]c(N2CCN(C(=O)c3cc(F)cc(F)c3)CC2)n1	3.6	.	.	.	-24.2	.
CCOc1ccc2[nH]c(=O)c(CN(Cc3ccc(F)cc3)C(=S)NC)cc2c1	23.2	.	.	.	40.5	.
Cc1ccc(-c2nc(=S)c3c(n2Cc2ccco2)CCCC3)cc1	-0.5	-4.3	-15.4	-9.1	21.3	2.9
CC(C)(C)c1ncc(C(=O)NC2CCN(Cc3cccc(F)c3)CC2)cn1	10.2	.	.	.	-52.4	.
Cc1nc(SCC(=O)c2ccccc2)[nH]c(=O)c1Oc1ccc(Cl)cc1	12.1	33.5	29.0	64.4*	-7.7	22.5
COc1ccc2[nH]c3c(=S)nc[nH]c3c2c1	11.7	-13.5	-2.0	2.8	62.0*	5.5

Screening data from PubChem.
